Columns and labels:
Cytochrome P450 3A4 = Cytochrome P450 3A4 (Homo sapiens, UniProt P08684); experiment: Inhibition of CYP3A4 at up to 50 uM; type: ADME
[1] = Half life in Sprague-Dawley rat at 10 mg/kg, po; type: ADME, organism-based; parameters: dose 10 mg/kg, route oral; conditions: in vivo
[2] = Clearance in Sprague-Dawley rat at 1 mg/kg, iv; type: ADME, organism-based; parameters: dose 1 mg/kg, route intravenous; conditions: in vivo
In short: (§1)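 Intravenous dose of 1 mg/kg. Blood sampled at 0.50, 1, 2, 4, 8 and 24 h. Plasma obtained by centrifugation at 10 000 rpm for 5 min and kept at −20 °C until analysis.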

Interstitial collagenase = target: T1, Interstitial collagenase (Homo sapiens, UniProt P03956); experiment: Inhibition of human recombinant MMP1 after 60 mins by fluorescence plate reader
T1 sequence (P03956 whole entry): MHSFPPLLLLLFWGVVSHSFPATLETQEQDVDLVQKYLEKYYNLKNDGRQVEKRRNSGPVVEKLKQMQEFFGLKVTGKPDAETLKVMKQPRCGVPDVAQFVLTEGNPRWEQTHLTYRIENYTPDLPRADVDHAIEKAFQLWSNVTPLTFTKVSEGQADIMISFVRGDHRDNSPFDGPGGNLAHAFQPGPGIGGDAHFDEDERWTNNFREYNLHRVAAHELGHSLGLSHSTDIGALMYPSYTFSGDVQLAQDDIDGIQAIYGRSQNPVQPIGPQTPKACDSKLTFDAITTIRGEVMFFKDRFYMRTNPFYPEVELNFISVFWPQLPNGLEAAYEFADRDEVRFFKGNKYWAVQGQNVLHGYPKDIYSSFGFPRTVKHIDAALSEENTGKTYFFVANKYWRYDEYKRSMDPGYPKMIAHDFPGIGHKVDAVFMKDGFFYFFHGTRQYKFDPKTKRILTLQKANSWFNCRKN
In short: (§2)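 Recombinant human enzyme at 20 ng/mL with 10 μM MOCAc-Lys-Pro-Leu-Gly-Leu-A2pr(Dnp)-Ala-Arg-NH₂, in 100 mM Tris-HCl pH 7.5, 150 mM NaCl, 10 mM CaCl₂, 0.05% Brij-35. Enzyme pretreated with inhibitor for 15 min at 25 °C, then substrate added. Fluorescence (ex 325, em 405 nm) read at 60 min. IC50 taken from three points in the linear range; mean of ≥2 determinations.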

Cytochrome P450 2C9 = Cytochrome P450 2C9 (Homo sapiens, UniProt P11712); experiment: Inhibition of CYP2C9 at up to 50 uM; type: ADME
[3] = Oral bioavailability in Sprague-Dawley rat at 10 mg/kg; type: ADME, organism-based; conditions: Sprague-Dawley, in vivo
[4] = AUC in Sprague-Dawley rat at 10 mg/kg, po; type: ADME, organism-based; parameters: dose 10 mg/kg, route oral; conditions: plasma
[5] = target: Disintegrin and metalloproteinase domain-containing protein 17 (Homo sapiens, UniProt P78536); experiment: Inhibition of human recombinant TACE after 60 mins by fluorescence plate reader
In short: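 rh-TACE at 80 ng/mL with 10 μM MCA-Pro-Leu-Ala-Gln-Ala-Val-Dpa-Arg-Ser-Ser-Ser-Arg-NH₂, in 100 mM Tris-HCl pH 7.5, 150 mM NaCl, 10 mM CaCl₂, 0.05% Brij-35. Inhibitor preincubated for 15 min at 25 °C. Fluorescence (ex 325/em 405 nm) read at 60 min. IC50 from three linear-range points; mean of ≥2.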

[6] = Volume of distribution at steady state in Sprague-Dawley rat at 1 mg/kg, iv; type: ADME, organism-based; parameters: dose 1 mg/kg, route intravenous; conditions: in vivo, read-out: Vdss; in short: as §1
Cytochrome P450 2A6 = target: T2, Cytochrome P450 2A6 (Homo sapiens, UniProt P11509); experiment: Inhibition of CYP2A6 at up to 50 uM; type: ADME
T2 sequence (P11509 whole entry): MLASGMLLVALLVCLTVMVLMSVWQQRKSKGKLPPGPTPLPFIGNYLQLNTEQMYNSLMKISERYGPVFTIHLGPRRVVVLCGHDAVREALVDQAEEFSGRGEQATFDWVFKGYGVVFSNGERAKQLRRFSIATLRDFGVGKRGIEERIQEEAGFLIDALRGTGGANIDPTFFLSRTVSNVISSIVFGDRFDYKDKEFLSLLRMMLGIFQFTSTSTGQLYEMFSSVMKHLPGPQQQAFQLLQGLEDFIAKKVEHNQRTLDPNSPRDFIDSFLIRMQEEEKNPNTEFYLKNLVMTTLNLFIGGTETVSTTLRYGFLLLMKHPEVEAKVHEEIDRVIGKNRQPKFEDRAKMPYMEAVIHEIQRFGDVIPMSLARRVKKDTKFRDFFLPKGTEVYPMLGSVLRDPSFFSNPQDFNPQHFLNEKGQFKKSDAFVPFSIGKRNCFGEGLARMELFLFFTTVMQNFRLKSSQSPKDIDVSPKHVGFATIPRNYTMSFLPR

Cytochrome P450 2D6 = Cytochrome P450 2D6 (Homo sapiens, UniProt P10635); experiment: Inhibition of CYP2D6 at up to 50 uM; type: ADME
[7] = Cmax in Sprague-Dawley rat at 10 mg/kg, po; type: ADME, organism-based; parameters: dose 10 mg/kg, route oral; conditions: in vivo
Cytochrome P450 1A2 = target: T3, Cytochrome P450 1A2 (Homo sapiens, UniProt P05177); experiment: Inhibition of CYP1A2 at up to 50 uM; type: ADME
T3 sequence (P05177 whole entry): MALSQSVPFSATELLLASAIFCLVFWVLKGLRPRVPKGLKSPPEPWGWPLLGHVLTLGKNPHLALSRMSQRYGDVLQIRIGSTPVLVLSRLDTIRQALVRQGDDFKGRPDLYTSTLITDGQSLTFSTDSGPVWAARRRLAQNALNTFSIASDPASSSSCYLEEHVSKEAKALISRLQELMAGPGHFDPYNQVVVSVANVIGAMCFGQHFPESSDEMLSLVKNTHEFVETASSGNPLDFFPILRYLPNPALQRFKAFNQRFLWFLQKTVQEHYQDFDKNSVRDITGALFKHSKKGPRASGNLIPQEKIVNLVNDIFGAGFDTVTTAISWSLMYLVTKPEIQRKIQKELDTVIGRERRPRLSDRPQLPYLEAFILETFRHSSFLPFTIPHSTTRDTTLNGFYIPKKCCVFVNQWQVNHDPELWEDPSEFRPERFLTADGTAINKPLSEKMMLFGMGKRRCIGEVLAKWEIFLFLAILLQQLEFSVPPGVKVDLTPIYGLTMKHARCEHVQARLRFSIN

Cytochrome P450 2C19 = Cytochrome P450 2C19 (Homo sapiens, UniProt P33261); experiment: Inhibition of CYP2C19 at up to 50 uM; type: ADME
[8] = target: T4, A disintegrin and metalloproteinase with thrombospondin motifs 5 (Homo sapiens, UniProt Q9UNA0); experiment: Inhibition of human recombinant aggrecanase 2 after 150 mins by fluorescence plate reader
T4 sequence (Q9UNA0 whole entry): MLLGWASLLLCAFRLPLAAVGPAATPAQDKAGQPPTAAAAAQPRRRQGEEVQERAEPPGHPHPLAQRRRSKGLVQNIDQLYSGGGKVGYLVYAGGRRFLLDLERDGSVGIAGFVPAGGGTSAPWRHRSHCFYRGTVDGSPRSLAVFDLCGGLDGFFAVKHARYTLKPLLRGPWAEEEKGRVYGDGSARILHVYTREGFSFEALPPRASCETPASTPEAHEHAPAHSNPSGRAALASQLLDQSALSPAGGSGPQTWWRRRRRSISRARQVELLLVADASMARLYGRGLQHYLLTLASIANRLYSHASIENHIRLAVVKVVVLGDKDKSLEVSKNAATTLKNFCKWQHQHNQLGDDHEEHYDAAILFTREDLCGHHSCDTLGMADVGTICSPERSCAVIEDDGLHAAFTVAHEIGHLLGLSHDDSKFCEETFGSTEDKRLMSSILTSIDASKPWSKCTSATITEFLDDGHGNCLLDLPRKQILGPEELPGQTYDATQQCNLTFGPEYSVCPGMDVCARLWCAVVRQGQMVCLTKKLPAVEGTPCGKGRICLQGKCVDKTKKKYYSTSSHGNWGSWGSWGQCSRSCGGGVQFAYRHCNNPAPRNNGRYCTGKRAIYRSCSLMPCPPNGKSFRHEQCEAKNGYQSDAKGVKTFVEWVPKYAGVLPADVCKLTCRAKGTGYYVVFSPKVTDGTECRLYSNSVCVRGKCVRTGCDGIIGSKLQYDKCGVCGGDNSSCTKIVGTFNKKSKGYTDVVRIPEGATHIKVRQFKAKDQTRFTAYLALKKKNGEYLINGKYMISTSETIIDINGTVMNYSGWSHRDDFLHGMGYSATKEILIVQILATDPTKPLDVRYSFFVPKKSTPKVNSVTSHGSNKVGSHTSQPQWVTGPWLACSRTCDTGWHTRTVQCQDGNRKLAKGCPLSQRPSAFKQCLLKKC

[9] = target: Matrix metalloproteinase-14 (Homo sapiens, UniProt P50281); experiment: Inhibition of human recombinant MMP14 after 60 mins by fluorescence plate reader; in short: as §2
[10] = target: Matrix metalloproteinase-9 (Homo sapiens, UniProt P14780); experiment: Inhibition of human recombinant MMP9 after 60 mins by fluorescence plate reader
In short: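 rh-MMP-9 at 4 ng/mL with 10 μM MOCAc-Pro-Leu-Gly-Leu-A2pr(Dnp)-Ala-Arg-NH₂, in 100 mM Tris-HCl pH 7.5, 150 mM NaCl, 10 mM CaCl₂, 0.05% Brij-35. Enzyme and inhibitor preincubated for 15 min at 25 °C before substrate. Fluorescence (ex 325/em 405 nm) read at 60 min. IC50 from three linear-range points; ≥2 runs averaged.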

Collagenase 3 = Collagenase 3 (Homo sapiens, UniProt P45452); experiment: Inhibition of human recombinant MMP13 after 60 mins by fluorescence plate reader
In short: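 rh-MMP-13 at 40 ng/mL with 5 μM 7-MCA-Pro-CHA-Gly-NVal-His-Ala-DPA, in Tris-HCl pH 7.5/NaCl/CaCl₂/0.05% Brij-35. Pretreatment with inhibitor for 15 min at 25 °C, then substrate started the reaction. Fluorescence (ex 325/em 405 nm) read at 60 min. IC50 from three central linear points, averaged over ≥2 determinations.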

[11] = target: T5, A disintegrin and metalloproteinase with thrombospondin motifs 4 (Homo sapiens, UniProt O75173); experiment: Inhibition of human recombinant aggrecanase 1 after 150 mins by fluorescence plate reader
T5 sequence (O75173 whole entry): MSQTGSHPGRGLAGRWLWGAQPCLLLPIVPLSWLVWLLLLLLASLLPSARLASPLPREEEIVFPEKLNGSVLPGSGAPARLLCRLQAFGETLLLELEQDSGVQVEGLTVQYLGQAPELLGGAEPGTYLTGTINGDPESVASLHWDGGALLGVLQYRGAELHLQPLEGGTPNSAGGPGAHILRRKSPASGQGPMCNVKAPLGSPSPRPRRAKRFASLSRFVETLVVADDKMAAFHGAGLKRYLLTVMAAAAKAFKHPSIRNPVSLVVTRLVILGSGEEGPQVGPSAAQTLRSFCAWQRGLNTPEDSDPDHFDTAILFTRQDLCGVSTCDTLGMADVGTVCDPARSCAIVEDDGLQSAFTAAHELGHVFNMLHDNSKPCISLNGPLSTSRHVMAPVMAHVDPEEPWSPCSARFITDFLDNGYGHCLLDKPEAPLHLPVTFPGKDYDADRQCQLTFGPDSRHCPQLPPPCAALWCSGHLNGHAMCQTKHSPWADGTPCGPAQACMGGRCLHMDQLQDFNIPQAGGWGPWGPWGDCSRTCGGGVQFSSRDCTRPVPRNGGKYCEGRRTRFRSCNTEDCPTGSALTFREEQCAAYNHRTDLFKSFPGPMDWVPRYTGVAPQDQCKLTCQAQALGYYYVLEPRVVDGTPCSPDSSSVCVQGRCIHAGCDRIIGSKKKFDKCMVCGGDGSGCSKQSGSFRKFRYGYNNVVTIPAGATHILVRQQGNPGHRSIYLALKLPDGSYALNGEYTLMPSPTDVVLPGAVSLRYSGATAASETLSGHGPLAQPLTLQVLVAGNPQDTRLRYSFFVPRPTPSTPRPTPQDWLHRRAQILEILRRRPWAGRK

Stromelysin-1 = Stromelysin-1 (Homo sapiens, UniProt P08254); experiment: Inhibition of human recombinant MMP3 after 60 mins by fluorescence plate reader
In short: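 rh-MMP-3 at 40 ng/mL with 10 μM MOCAc-Arg-Pro-Lys-Pro-Val-Glu-Nva-Trp-Arg-Lys(Dnp)-NH₂, in Tris-HCl pH 7.5/NaCl/CaCl₂/Brij-35 buffer. Inhibitor preincubated for 15 min at 25 °C. Fluorescence (ex 325/em 405 nm) read at 60 min. IC50 from three central linear points; at least two determinations averaged.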

Chain of Cytochrome P450 2C9 (P11712 whole entry): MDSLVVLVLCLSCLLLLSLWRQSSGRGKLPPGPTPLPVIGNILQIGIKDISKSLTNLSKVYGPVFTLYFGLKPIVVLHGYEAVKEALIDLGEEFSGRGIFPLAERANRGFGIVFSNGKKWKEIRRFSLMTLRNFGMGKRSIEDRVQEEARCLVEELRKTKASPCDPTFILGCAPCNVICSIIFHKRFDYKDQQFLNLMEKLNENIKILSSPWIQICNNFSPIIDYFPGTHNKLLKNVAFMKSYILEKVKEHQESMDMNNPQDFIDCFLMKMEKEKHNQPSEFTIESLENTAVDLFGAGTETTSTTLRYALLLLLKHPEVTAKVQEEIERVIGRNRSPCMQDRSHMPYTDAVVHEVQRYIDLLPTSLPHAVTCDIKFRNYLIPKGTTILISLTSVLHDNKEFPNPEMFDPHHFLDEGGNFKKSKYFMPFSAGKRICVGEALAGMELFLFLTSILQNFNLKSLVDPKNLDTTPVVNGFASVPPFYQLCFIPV
Chain of Matrix metalloproteinase-9 (P14780 whole entry): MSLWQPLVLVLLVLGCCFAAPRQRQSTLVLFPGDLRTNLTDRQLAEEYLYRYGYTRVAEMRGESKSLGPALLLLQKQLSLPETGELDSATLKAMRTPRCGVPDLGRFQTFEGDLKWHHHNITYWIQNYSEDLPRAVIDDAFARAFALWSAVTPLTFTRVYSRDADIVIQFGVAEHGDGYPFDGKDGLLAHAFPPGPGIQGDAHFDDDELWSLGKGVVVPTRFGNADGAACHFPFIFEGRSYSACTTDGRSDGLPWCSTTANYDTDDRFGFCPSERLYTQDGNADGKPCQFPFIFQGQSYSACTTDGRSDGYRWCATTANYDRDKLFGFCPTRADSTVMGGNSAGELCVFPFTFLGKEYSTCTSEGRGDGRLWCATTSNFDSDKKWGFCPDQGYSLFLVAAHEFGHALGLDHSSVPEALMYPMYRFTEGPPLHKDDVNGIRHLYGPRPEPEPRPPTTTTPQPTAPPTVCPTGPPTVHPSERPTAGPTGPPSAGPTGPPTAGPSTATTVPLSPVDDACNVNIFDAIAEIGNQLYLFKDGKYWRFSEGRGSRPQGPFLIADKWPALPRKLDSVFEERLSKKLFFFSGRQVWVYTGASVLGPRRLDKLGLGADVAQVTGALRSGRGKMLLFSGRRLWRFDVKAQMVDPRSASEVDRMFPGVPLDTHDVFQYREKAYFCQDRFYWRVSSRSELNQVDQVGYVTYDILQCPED
Chain of Stromelysin-1 (P08254 whole entry): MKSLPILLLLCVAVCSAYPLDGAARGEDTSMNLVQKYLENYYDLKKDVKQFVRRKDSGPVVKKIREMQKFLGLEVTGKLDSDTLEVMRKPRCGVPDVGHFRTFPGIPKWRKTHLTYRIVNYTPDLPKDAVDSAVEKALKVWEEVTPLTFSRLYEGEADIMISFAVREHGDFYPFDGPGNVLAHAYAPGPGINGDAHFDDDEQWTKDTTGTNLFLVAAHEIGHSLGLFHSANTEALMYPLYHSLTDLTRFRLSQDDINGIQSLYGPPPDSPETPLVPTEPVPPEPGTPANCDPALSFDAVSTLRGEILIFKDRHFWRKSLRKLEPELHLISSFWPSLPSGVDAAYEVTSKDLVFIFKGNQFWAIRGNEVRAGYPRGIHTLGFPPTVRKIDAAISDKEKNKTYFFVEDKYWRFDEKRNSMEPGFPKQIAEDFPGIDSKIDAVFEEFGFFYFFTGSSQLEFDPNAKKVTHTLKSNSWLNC
Chain of Cytochrome P450 2C19 (P33261 whole entry): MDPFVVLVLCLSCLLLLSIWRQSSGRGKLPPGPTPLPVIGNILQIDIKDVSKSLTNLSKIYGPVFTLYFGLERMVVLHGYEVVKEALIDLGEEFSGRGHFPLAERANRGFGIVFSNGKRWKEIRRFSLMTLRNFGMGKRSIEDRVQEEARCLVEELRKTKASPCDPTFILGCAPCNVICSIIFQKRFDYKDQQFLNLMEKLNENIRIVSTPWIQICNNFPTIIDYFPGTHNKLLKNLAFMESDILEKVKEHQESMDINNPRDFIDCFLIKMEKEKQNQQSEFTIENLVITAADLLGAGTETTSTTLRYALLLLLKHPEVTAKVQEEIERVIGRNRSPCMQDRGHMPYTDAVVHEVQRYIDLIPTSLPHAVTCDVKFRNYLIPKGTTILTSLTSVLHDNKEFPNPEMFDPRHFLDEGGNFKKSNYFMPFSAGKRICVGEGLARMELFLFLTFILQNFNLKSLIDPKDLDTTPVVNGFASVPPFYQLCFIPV
Chain of Cytochrome P450 2D6 (P10635 whole entry): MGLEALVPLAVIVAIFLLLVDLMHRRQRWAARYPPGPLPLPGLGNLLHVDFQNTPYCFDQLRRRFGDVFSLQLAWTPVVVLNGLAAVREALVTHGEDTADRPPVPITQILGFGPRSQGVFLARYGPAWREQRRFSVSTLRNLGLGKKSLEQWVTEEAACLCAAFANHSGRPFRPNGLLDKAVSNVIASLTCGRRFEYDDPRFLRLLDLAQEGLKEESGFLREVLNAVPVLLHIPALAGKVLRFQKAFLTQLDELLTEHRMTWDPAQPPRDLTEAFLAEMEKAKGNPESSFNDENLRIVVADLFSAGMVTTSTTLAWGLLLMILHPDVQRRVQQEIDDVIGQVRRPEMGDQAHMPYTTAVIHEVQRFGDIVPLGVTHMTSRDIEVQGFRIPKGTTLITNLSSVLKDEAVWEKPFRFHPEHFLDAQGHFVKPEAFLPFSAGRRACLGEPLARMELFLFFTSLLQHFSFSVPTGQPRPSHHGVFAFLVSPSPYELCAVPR
Chain of Cytochrome P450 3A4 (P08684 whole entry): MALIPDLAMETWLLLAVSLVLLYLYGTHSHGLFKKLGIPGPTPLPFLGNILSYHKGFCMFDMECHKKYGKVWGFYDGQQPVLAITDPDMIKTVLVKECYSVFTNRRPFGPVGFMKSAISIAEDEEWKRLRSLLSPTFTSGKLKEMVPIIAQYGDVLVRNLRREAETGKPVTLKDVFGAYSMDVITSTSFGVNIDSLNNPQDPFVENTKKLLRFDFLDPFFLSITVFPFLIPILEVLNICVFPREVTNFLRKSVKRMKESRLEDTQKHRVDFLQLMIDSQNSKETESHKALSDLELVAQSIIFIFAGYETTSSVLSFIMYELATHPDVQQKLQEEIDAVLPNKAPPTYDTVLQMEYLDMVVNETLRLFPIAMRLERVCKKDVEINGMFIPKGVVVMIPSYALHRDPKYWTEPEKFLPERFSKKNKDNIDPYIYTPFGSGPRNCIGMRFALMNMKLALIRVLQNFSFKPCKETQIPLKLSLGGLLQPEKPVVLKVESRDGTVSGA
Chain of Disintegrin and metalloproteinase domain-containing protein 17 (P78536 whole entry, the tested form may be a part): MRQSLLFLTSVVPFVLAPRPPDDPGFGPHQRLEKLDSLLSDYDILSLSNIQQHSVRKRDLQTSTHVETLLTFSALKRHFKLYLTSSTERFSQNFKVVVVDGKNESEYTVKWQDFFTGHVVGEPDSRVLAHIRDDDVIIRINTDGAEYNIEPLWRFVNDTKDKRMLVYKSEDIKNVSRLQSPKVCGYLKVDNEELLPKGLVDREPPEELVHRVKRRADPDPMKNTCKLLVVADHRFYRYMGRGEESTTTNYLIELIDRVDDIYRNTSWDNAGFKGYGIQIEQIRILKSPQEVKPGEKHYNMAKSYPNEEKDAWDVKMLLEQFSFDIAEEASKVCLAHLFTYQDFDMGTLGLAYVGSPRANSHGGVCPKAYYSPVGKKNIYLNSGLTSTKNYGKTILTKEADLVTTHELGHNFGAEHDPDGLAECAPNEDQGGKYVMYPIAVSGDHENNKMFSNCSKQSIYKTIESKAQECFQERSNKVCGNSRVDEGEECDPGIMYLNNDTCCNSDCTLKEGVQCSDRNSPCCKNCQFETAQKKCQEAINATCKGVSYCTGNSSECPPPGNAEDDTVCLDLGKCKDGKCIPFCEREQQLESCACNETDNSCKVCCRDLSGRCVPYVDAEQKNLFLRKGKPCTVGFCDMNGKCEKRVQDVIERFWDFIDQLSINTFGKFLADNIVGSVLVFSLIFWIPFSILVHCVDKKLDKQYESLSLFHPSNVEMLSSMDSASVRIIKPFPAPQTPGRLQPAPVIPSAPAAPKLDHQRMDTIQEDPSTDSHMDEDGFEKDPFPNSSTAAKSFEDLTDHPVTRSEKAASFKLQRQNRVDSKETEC

| inhibition (INH) (Cytochrome P450 3A4) | half-life [1] [min] | clearance [2] [mL/min/kg] | IC50 (Interstitial collagenase) [µM] | inhibition (INH) (Cytochrome P450 2C9) | bioavailability [3] [%] | AUC [4] [µM·h] | IC50 [5] [µM] | Vd [6] [L/kg] | inhibition (INH) (Cytochrome P450 2A6) | inhibition (INH) (Cytochrome P450 2D6) | Cmax [7] [µM] | inhibition (INH) (Cytochrome P450 1A2) | inhibition (INH) (Cytochrome P450 2C19) | IC50 [8] [nM] | IC50 [9] [nM] | IC50 [10] [nM] | IC50 (Collagenase 3) [nM] | IC50 [11] [nM] | IC50 (Stromelysin-1) [nM] | Structure (SMILES) |
| --- | --- | --- | --- | --- | --- | --- | --- | --- | --- | --- | --- | --- | --- | --- | --- | --- | --- | --- | --- | --- |
| Not Active | 270 | 4.83 | > 10 | Not Active | 119 | 88.4 | > 10 | 2.6 | Not Active | Not Active | 15.9 | Not Active | Not Active | 29 | > 10000 |  |  |  |  | C[C@@H]1CN(S(=O)(=O)N[C@@]2(C(=O)O)[C@H](C)[C@]2(C)c2ccccc2)CCN1c1ccc(C#N)s1 |
|  |  |  |  |  |  |  |  |  |  |  |  |  |  |  | 3.9 | 58 | 3.4 | 4 | 68 | C[C@@H]1[C@H](c2ccccc2)[C@]1(NS(=O)(=O)c1ccc(-n2cc(Cl)cn2)s1)C(=O)O |
